Assay results collected from several papers.
Compare with care: the assays were run in different laboratories.
Target: Histamine H2 receptor (HRH2, Homo sapiens, UniProt P25021)
Concentration: 10 µM

c1ccc(C(NCCNC(c2ccccc2)c2ccccc2)c2ccccc2)cc1 — inhibition (cell-free assay): 99%
CCCCCCCCCCCC(=O)OC[C@@H](COP(=O)(O)OCCNC(=O)c1ccc(Cn2c(=O)[nH]c3c(N)nc(OCCOC)nc32)cc1)OC(=O)CCCCCCCCCCC — inhibition (ligand displacement; radioligand): 40%
C[C@H](C(=O)N[C@H]1COc2ccccc2[C@@H]1S(C)(=O)=O)c1ccc(F)cc1 — inhibition (cell-free assay): -11%
Nc1ncc(-c2nc(N3CCOCC3)nc(N3CCOCC3)n2)c(C(F)F)n1 — remaining signal (cell-free assay; radioligand): 106%
COCc1c(-c2cc3cc(C)cc(OC)c3s2)c2c(N)ncnn2c1CN1CCNC(=O)C1 — inhibition (ligand displacement; radioligand): -8%
CCN(CC)CCCC[C@H](NC(=O)[C@H](CC(C)C)NC(=O)[C@H](C)NC(=O)[C@H](Cc1ccccc1)NC(=O)c1ccc(C(C)(C)C)cc1)C(=O)N[C@@H](CO)C(=O)OC — inhibition (ligand displacement; radioligand): 1%
Cn1cncc1[C@@](O)(COc1ccc(C#N)cc1-c1ccc(OC(F)(F)F)cc1)c1ccc(C#N)cc1 — inhibition (ligand displacement): 5.38%
Clc1ccc2c(C3CCN(CCc4c[nH]c5ccccc45)CC3)c[nH]c2c1 — inhibition (ligand displacement; radioligand): 53%
N#CC1(c2ccccn2)CCN(Cc2cc(C(=O)O)c(=O)n3ccccc23)CC1 — inhibition (cell-free assay): 11.7%
CC(C)N1CCC[C@H]1CNC(=O)c1cn(C2CCCC2)c(=O)c2c1c1ccccc1n2C — inhibition (ligand displacement; radioligand): 25%
COc1ccc(S(=O)(=O)N2CCCCC2)cc1C — inhibition (ligand displacement; radioligand): < 30%
CC(C)Cn1cnc2c(N)nc3ccccc3c21 — inhibition (ligand displacement; radioligand): 63%
